≈ marks a conversion by molar mass, not a printed value.
How the values were obtained:
[1] = tested on: Mycobacterium tuberculosis; test: Antimicrobial activity against Mycobacterium tuberculosis H37Rv ATCC 27294 after 16 to 24 hrs by microplate alamar blue assay; format: functional
How it was run: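 M. tuberculosis H37Rv inoculum 2×10^5 cfu/mL (100 µL) added to twofold dilutions in Middlebrook 7H12 medium; final test range 128 µM to 0.5 µM from 12.8 mM DMSO stocks. Incubated 37 °C; day 7 Tween 80 plus Alamar Blue added, further 16-24 h at 37 °C. Fluorescence ex 530/em 590 nm; MIC = lowest concentration giving >90% fluorescence reduction versus replicate bacteria-only controls. Rifampin, isoniazid controls.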

[2] = Cytotoxicity against human U937 cells assessed as cell viability at 1.25 ug/ml after 72 hrs by MTT assay; format: cell-based, U-937; settings: read-out: Activity
How it was run: (§1)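 U937 human monocytic cells plated at 1 × 10^5 cells/mL and allowed to adhere for 1 h at 37 °C in 5% CO2. Non-adherent cells were washed off with RPMI 1640. Adherent cells were exposed to compound in triplicate, with medium alone as the live control and 3% Tween 20 as the dead control. MTT (5 mg/mL in PBS) was then added for 3 h at 37 °C. Formazan was dissolved in 0.4 M HCl/isopropanol and absorbance read at 600 nm. Results are expressed as % cell viability.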

[3] = Cytotoxicity against human U937 cells assessed as cell viability at 5 ug/ml after 72 hrs by MTT assay; format: cell-based, U-937; settings: read-out: Activity; how it was run: as §1
[4] = Cytotoxicity against human U937 cells assessed as cell viability at 10 ug/ml after 72 hrs by MTT assay; format: cell-based, U-937; settings: read-out: Activity; how it was run: as §1
[5] = Cytotoxicity against human U937 cells assessed as cell viability at 20 ug/ml after 72 hrs by MTT assay; format: cell-based, U-937; settings: read-out: Activity; how it was run: as §1
Serum = test: Stability of the compound in 80% human blood serum assessed as hydrolysis to 2-bromo-6-(1H-imidazol-1-yl)-7H-indeno[2,1-c]quinolin-7-one oxime at 1 mg after 24 hrs at 37 degC by LC-MS analysis; format: ADME, cell-free; set-up: scale not given: the % may be the effect or the level left
How it was run: (§2)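 Enzymatic hydrolysis: 1 mg prodrug dissolved in 1 mL ethanol, then 200 µL preheated human blood serum diluted to 80% with 0.16 M phosphate buffer (pH 7.4) was added. Samples were kept at 37 °C (24 h) and centrifuged 10 min at 10,000 rpm. Remaining prodrug in the supernatant was monitored by TLC and LC-MS. t1/2 is the time to 50% hydrolysis.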

[6] = Stability of the compound in 10% aqueous ammonia buffer at pH 8 assessed as hydrolysis to 2-bromo-6-(1H-imidazol-1-yl)-7H-indeno[2,1-c]quinolin-7-one oxime at 1 mg at 37 degC by LC-MS analysis; format: physicochemical; set-up: scale not given: the % may be the effect or the level left
How it was run: (§3)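 Chemical hydrolysis: 1 mg prodrug dissolved in 1 mL of 10% aqueous ammonia in methanol (pH 8) and held in a thermostatted water bath at 37 °C, up to 24 h. Conversion to the parent oxime was followed by TLC and LC-MS. t1/2 is the time to 50% hydrolysis.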

[7] = Half life in human blood serum by LC-MS analysis; format: ADME, cell-free, Plasma; how it was run: as §2
[8] = Half life in 10% aqueous ammonia buffer at pH 8 assessed as hydrolysis to 2-bromo-6-(1H-imidazol-1-yl)-7H-indeno[2,1-c]quinolin-7-one oxime at 37 degC by LC-MS analysis; format: physicochemical; how it was run: as §3
[9] = Octanol-water partition coefficient, log P of the compound at pH 7.4 at room temperature by UV spectrophotometric analysis; format: physicochemical
How it was run: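 Shake-flask method at room temperature: 1-octanol and phosphate buffer (pH 7.4) were pre-saturated by shaking for 24 h. Compound at 10^-4 M in equal volumes of both phases was shaken vigorously for 1 h, left to stand 15 min, then centrifuged 10 min at 10,000 rpm. UV absorbance of each phase was read at 280 nm against blanks, and P was taken as the octanol/water absorbance ratio.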

[10] = Selectivity index, ratio CC50 for human U937 cells to MIC for Mycobacterium tuberculosis H37Rv ATCC 27294; format: functional, U-937

| Compound | MIC [1] | viability at 72 h, 1.25 ug/ml [2] | viability at 72 h, 5 ug/ml [3] | viability at 72 h, 10 ug/ml [4] | viability at 72 h, 20 ug/ml [5] | Activity (Serum) | Activity [6] | half-life [7] | half-life [8] | logD [9] | Selectivity Index [10] |
| --- | --- | --- | --- | --- | --- | --- | --- | --- | --- | --- | --- |
| CC(=O)O/N=C1\c2ccccc2-c2c1c(-n1ccnc1)nc1ccc(Br)cc21 | < 0.2 µg/mL | 87% | 78% | 59% | 42% | 94% | 95% | 3.5 days | 2880 min | 1.1 | >71 |
| CC(C)(C)OC(=O)N1CCC[C@H]1C(=O)O/N=C1\c2ccccc2-c2c1c(-n1ccnc1)nc1ccc(Br)cc21 | 0.39 µg/mL (≈ 0.663 µM) | 87% | 86% | 74% | 78% | 95% | 90% | 1 days | 720 min | 1.3 | >102 |

From ChEMBL document CHEMBL1799922, “Synthesis and antimycobacterial activity of prodrugs of indeno[2,1-c]quinoline derivatives” (Eur J Med Chem, 2011)
